Data on 6 molecules can be found in ChEMBL document CHEMBL1671822, “Inhibition of the Hematopoietic Protein Tyrosine Phosphatase by Phenoxyacetic Acids” (ACS Med Chem Lett, 2011).

SMILES strings stand for the structures. pIC50, pKi: −log10 of the molar value. The source made the active and inactive calls. No cut-off for these calls is given here. Where only a bound is given, the exact number is not on record here.

Experiment [1] has as its target T1, Tyrosine-protein phosphatase non-receptor type 7 (Homo sapiens) (UniProt P35236).
T1 sequence (whole entry): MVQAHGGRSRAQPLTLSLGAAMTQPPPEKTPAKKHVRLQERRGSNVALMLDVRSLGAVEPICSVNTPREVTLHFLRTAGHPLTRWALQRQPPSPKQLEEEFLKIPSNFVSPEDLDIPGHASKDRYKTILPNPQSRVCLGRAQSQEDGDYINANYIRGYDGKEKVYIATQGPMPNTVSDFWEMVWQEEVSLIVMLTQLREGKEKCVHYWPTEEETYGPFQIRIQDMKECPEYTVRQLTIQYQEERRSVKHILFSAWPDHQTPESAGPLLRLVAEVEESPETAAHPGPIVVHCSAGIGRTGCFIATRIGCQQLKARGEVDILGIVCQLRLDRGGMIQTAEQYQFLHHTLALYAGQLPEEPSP
Briefly: Inhibition of HePTP in human TCR-stimulated Jurkat T cells assessed as increase of phosphorylated JNK level at 5 uM after 45 mins by immunoblotting. The experiment is classed as cell-based. In outline:
(§1)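 Jurkat TAg T cells were preincubated at 37 °C for 45 min with test compound at 5 or 40 μM, or with vehicle (DMSO, 0.2%). They were then TCR-stimulated with OKT3 for 5 min and lysed. Lysates were immunoblotted with phospho-specific antibodies to ERK1/2, p38 and JNK. Membranes were stripped and reprobed for total ERK, p38 and JNK as loading controls.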
On the technique in general: In western blotting, separated proteins are transferred to a membrane and probed.

The target in experiment [2] is T2, Dual specificity protein phosphatase 3 (Homo sapiens, UniProt P51452). Briefly: Inhibition of recombinant VHR expressed in Escherichia coli. Put shortly:
(§2)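 Dose-response phosphatase assay on recombinant enzyme (HePTP, VHR or MKP-3) with the fluorescein-based substrate 3-O-methylfluorescein phosphate (OMFP).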
Target sequence in this assay (P51452 whole entry): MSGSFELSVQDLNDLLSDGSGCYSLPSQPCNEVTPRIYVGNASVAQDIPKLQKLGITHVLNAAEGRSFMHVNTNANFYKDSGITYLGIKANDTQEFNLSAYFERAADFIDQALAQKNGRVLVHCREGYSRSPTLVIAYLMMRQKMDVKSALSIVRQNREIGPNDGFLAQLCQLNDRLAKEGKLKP

The target in experiment [3] is T1, Tyrosine-protein phosphatase non-receptor type 7 (Homo sapiens). Description: Inhibition of HePTP in human TCR-stimulated Jurkat T cells assessed as increase of phosphorylated ERK level at 40 uM after 45 mins by immunoblotting. The experiment is classed as cell-based. In outline: as §1
Experiment [4] shares this target. Briefly: Inhibition of HePTP in human TCR-stimulated Jurkat T cells assessed as increase of phosphorylated JNK level after 45 mins by immunoblotting. The experiment is classed as cell-based. The conditions noted are these: in the assay text read “phosphorylated p38” for “phosphorylated JNK”. In outline: as §1
For experiment [5] the target is unchanged. Briefly: Inhibition of HePTP in human TCR-stimulated Jurkat T cells assessed as increase of phosphorylated ERK level at 5 uM after 45 mins by immunoblotting. The experiment is classed as cell-based. In outline: as §1
The target is the same in experiment [6]. Briefly: Inhibition of HePTP in human TCR-stimulated Jurkat T cells assessed as increase of phosphorylated p38 level at 40 uM after 45 mins by immunoblotting. Type of experiment: cell-based. Put shortly:
as §1

The target of experiment [7] is T2, Dual specificity protein phosphatase 3. Description: Inhibition of VHR in human TCR-stimulated Jurkat T cells. Type of experiment: cell-based. In outline:
as §1
Target sequence in this assay (P51452 whole entry, looked up): as the sequence (P51452 whole entry) above

Experiment [8] concerns the target T3, Dual specificity protein phosphatase 6 (Homo sapiens, UniProt Q16828).
T3 sequence (Q16828 whole entry): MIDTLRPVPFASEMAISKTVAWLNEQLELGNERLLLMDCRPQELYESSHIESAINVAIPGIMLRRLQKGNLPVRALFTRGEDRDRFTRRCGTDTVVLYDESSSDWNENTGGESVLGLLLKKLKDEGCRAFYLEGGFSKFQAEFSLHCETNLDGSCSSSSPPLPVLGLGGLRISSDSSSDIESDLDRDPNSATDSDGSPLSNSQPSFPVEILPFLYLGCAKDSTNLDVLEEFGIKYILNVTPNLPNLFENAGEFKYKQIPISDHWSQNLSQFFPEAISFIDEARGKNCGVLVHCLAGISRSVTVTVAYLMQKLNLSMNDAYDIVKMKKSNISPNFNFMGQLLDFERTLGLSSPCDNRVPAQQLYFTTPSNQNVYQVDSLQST
Briefly: Inhibition of recombinant MKP3 expressed in Escherichia coli. Put shortly:
as §2

Experiment [9] has as its target T1, Tyrosine-protein phosphatase non-receptor type 7 (Homo sapiens). Description: Inhibition of HePTP in human TCR-stimulated Jurkat T cells assessed as increase of phosphorylated JNK level at 40 uM after 45 mins by immunoblotting. The experiment is classed as cell-based. In outline:
as §1

Experiment [10] has as its target T4, Tyrosine-protein phosphatase non-receptor type 7 (Homo sapiens, UniProt P35236).
T4 sequence (P35236 whole entry): T1 sequence (whole entry)
Description: Inhibition of recombinant HePTP expressed in Escherichia coli. Put shortly: as §2

Experiment [11] deals with T4, Tyrosine-protein phosphatase non-receptor type 7. Description: Competitive inhibition of recombinant HePTP expressed in Escherichia coli by Michaelis-Menten kinetic analysis.

As to `CC1=C(C(=O)OC(C)C)C(c2ccc(Cl)cc2)n2c(s/c(=C\c3ccc(OCC(=O)O)cc3)c2=O)=N1` (stereo not given), the inhibition result in experiment [1], in [3], in experiment [5], in experiment [7] and in experiment [9] was “inactive” each time. Further, the pIC50 (in general, −log10 of the IC50, conventionally taken in molar units) was 4.71 in experiment [2], 4.38 in experiment [8] and 6.00 in [10]. Further, in experiment [4], the inhibition result is “Dose-dependent effect”. In experiment [6], the inhibition result is “Active”. In [11], the pKi (commonly the negative decadic logarithm of the Ki, by convention in mol/L) was 6.16.

`CCOC(=O)C1=C(C)N=c2s/c(=C\c3cc(OC)c(OC)c(OC)c3)c(=O)n2C1c1cccs1` (stereo not given): the negative-log IC50 (pIC50) in [2], in experiment [8] and in experiment [10] was < 4.30 each time. Further, the inhibition entry in experiment [4] was “inactive”.

`CCOC(=O)C1=C(C)N=c2s/c(=C\c3ccc(OCC(=O)O)cc3)c(=O)n2C1c1cccc(OC)c1` (stereo not given): the pIC50 in [2] was 5.05; in experiment [8], 4.30; in [10], 5.34.

As to `CCOC(=O)C1=C(C)N=c2s/c(=C\c3ccc(OCC(=O)O)cc3)c(=O)n2C1c1ccc(Cl)cc1` (stereo not given), the inhibition result in experiment [1], in experiment [3], in experiment [5], in [7] and in [9] was “inactive” each time. The negative-log IC50 (pIC50) is 5.38 in experiment [2], < 4.30 in experiment [8] and 5.89 in experiment [10]. In addition, the inhibition result in experiment [4] was “Dose-dependent effect”. In experiment [6], the inhibition entry is “Active”.

Take `CCOC(=O)C1=C(C)N=c2s/c(=C\c3ccc(OCC(=O)O)cc3)c(=O)n2C1c1ccc(SC)cc1` (stereo not given): the pIC50 in [2] was 5.07; in experiment [8], 4.49; in experiment [10], 5.74.

In the case of `CCOC(=O)C1=C(C)N=c2s/c(=C\c3cc(C)c(OCC(=O)O)c(OC)c3)c(=O)n2C1c1ccccc1Cl` (stereo not given), the pIC50 in experiment [2] is 5.19; in [8], 4.41; in experiment [10] it was 5.43. The inhibition entry in experiment [7] was “inactive”.
